Reference: ChEMBL document CHEMBL1136992, “Further studies at neuropeptide s position 5: discovery of novel neuropeptide S receptor antagonists” (J Med Chem, 2009)
Calls of active or inactive are those of the source. No cut-off for these calls is given here. Square brackets hold non-standard residues; d marks the D form. Peptide text beside a SMILES is read from it. * marks the point of attachment. d(tBuAla) = CC(C)(C)C[C@@H](N)C(=O)O; d(aThr) = C[C@@H](O)[C@@H](N)C(=O)O; dCha = N[C@H](CC1CCCCC1)C(=O)O; dChg = N[C@@H](C(=O)O)C1CCCCC1; dPen = CC(C)(S)[C@@H](N)C(=O)O; dPhg = N[C@@H](C(=O)O)c1ccccc1; dNva = CCC[C@@H](N)C(=O)O; tBu = CC(C)(C)*

How the values were obtained:
Format in all cases: functional, cell-based
[1] = target: T1, Neuropeptide S receptor (Mus musculus) (UniProt Q8BZP8); assay: Agonist activity at mouse NPSR expressed in HEK293 cells up to 10 uM by calcium mobilization assay
T1 sequence (whole entry): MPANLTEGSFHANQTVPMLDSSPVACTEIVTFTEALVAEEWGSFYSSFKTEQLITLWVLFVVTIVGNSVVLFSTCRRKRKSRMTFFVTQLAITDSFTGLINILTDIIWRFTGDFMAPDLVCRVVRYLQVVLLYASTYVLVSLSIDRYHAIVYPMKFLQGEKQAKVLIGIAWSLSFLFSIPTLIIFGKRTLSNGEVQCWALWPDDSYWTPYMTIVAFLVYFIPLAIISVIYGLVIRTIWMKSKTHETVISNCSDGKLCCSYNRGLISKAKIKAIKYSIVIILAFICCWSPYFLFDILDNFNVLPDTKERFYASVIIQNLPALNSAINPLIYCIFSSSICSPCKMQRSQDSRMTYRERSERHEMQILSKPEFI
How it was run: (§1)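 HEK293 cells stably expressing mouse NPSR; intracellular calcium mobilization measured after peptide addition, concentration-response curves giving pEC50 and Emax as % over basal. Mean of at least four separate experiments performed in duplicate.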

[2] = target: T2, Neuropeptide S receptor (Mus musculus, UniProt Q8BZP8); assay: Agonist activity at mouse NPSR expressed in HEK293 cells by calcium mobilization assay; how it was run: as §1
T2 sequence (Q8BZP8 whole entry): T1 sequence (whole entry)

[3] = target: T1, Neuropeptide S receptor (Mus musculus); assay: Antagonist activity at mouse NPSR expressed in HEK293 cells assessed as inhibition of NPS-induced response
How it was run: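 HEK293 cells stably expressing mouse NPSR, calcium mobilization. Inhibition response curves to test peptides against 30 nM NPS, run at 37 °C with three up-and-down mixing cycles right after antagonist injection to aid diffusion. Mean of at least four separate experiments performed in duplicate.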

Row | Compound | Emax [1] | EC50 [2] | also measured
1 | CSCC[C@H](NC(=O)CNC(=O)[C@@H](NC(=O)CNC(=O)[C@@H](NC(=O)[C@H](NC(=O)[C@H](CC(N)=O)NC(=O)[C@H](CCCNC(=N)N)NC(=O)[C@H](Cc1ccccc1)NC(=O)[C@@H](N)CO)[C@@H](C)O)C(C)C)[C@@H](C)O)C(=O)N[C@@H](CCCCN)C(=O)N[C@@H](CCCCN)C(=O)N[C@H](C(=O)N[C@@H](CO)C(=O)N[C@@H](Cc1ccccc1)C(=O)N[C@@H](CCC(N)=O)C(=O)N[C@@H](CCCNC(=N)N)C(=O)N[C@@H](C)C(=O)N[C@@H](CCCCN)C(=O)O)[C@@H](C)O (H-SFRN[d(aThr)]VGTGMKKTSFQRAK-OH) | inactive | – | –
2 | CSCC[C@H](NC(=O)CNC(=O)[C@@H](NC(=O)CNC(=O)[C@@H](NC(=O)[C@@H](CC(C)(C)C)NC(=O)[C@H](CC(N)=O)NC(=O)[C@H](CCCN=C(N)N)NC(=O)[C@H](Cc1ccccc1)NC(=O)[C@@H](N)CO)C(C)C)[C@@H](C)O)C(=O)N[C@@H](CCCCN)C(=O)N[C@@H](CCCCN)C(=O)N[C@H](C(=O)N[C@@H](CO)C(=O)N[C@@H](Cc1ccccc1)C(=O)N[C@@H](CCC(N)=O)C(=O)N[C@@H](CCCN=C(N)N)C(=O)N[C@@H](C)C(=O)N[C@@H](CCCCN)C(=O)O)[C@@H](C)O (H-SFRN[d(tBuAla)]VGTGMKKTSFQRAK-OH) | – | 1660 nM | –
3 | CSCC[C@H](NC(=O)CNC(=O)[C@@H](NC(=O)CNC(=O)[C@@H](NC(=O)[C@@H](CSC(C)(C)C)NC(=O)[C@H](CC(N)=O)NC(=O)[C@H](CCCNC(=N)N)NC(=O)[C@H](Cc1ccccc1)NC(=O)[C@@H](N)CO)C(C)C)[C@@H](C)O)C(=O)N[C@@H](CCCCN)C(=O)N[C@@H](CCCCN)C(=O)N[C@H](C(=O)N[C@@H](CO)C(=O)N[C@@H](Cc1ccccc1)C(=O)N[C@@H](CCC(N)=O)C(=O)N[C@@H](CCCNC(=N)N)C(=O)N[C@@H](C)C(=O)N[C@@H](CCCCN)C(=O)N[C@@H](CO)C(=O)O)[C@@H](C)O (H-SFRN[dC](tBu)VGTGMKKTSFQRAKS-OH) | – | – | pKb [3]: 6.5
4 | CSCC[C@H](NC(=O)CNC(=O)[C@@H](NC(=O)CNC(=O)[C@@H](NC(=O)[C@@H](CC1CCCCC1)NC(=O)[C@H](CC(N)=O)NC(=O)[C@H](CCCNC(=N)N)NC(=O)[C@H](Cc1ccccc1)NC(=O)[C@@H](N)CO)C(C)C)[C@@H](C)O)C(=O)N[C@@H](CCCCN)C(=O)N[C@@H](CCCCN)C(=O)N[C@H](C(=O)N[C@@H](CO)C(=O)N[C@@H](Cc1ccccc1)C(=O)N[C@@H](CCC(N)=O)C(=O)N[C@@H](CCCNC(=N)N)C(=O)N[C@@H](C)C(=O)N[C@@H](CCCCN)C(=O)O)[C@@H](C)O (H-SFRN[dCha]VGTGMKKTSFQRAK-OH) | inactive | – | –
5 | CSCC[C@H](NC(=O)CNC(=O)[C@@H](NC(=O)CNC(=O)[C@@H](NC(=O)[C@H](NC(=O)[C@H](CC(N)=O)NC(=O)[C@H](CCCNC(=N)N)NC(=O)[C@H](Cc1ccccc1)NC(=O)[C@@H](N)CO)C1CCCCC1)C(C)C)[C@@H](C)O)C(=O)N[C@@H](CCCCN)C(=O)N[C@@H](CCCCN)C(=O)N[C@H](C(=O)N[C@@H](CO)C(=O)N[C@@H](Cc1ccccc1)C(=O)N[C@@H](CCC(N)=O)C(=O)N[C@@H](CCCNC(=N)N)C(=O)N[C@@H](C)C(=O)N[C@@H](CCCCN)C(=O)O)[C@@H](C)O (H-SFRN[dChg]VGTGMKKTSFQRAK-OH) | inactive | – | –
6 | CC[C@@H](C)[C@@H](NC(=O)[C@H](CC(N)=O)NC(=O)[C@H](CCCNC(=N)N)NC(=O)[C@H](Cc1ccccc1)NC(=O)[C@@H](N)CO)C(=O)N[C@H](C(=O)NCC(=O)N[C@H](C(=O)NCC(=O)N[C@@H](CCSC)C(=O)N[C@@H](CCCCN)C(=O)N[C@@H](CCCCN)C(=O)N[C@H](C(=O)N[C@@H](CO)C(=O)N[C@@H](Cc1ccccc1)C(=O)N[C@@H](CCC(N)=O)C(=O)N[C@@H](CCCNC(=N)N)C(=O)N[C@@H](C)C(=O)N[C@@H](CCCCN)C(=O)O)[C@@H](C)O)[C@@H](C)O)C(C)C (H-SFRN[dI]VGTGMKKTSFQRAK-OH) | inactive | – | –
7 | CCC[C@@H](NC(=O)[C@H](CC(N)=O)NC(=O)[C@H](CCCN=C(N)N)NC(=O)[C@H](Cc1ccccc1)NC(=O)[C@@H](N)CO)C(=O)N[C@H](C(=O)NCC(=O)N[C@H](C(=O)NCC(=O)N[C@@H](CCSC)C(=O)N[C@@H](CCCCN)C(=O)N[C@@H](CCCCN)C(=O)N[C@H](C(=O)N[C@@H](CO)C(=O)N[C@@H](Cc1ccccc1)C(=O)N[C@@H](CCC(N)=O)C(=O)N[C@@H](CCCN=C(N)N)C(=O)N[C@@H](C)C(=O)N[C@@H](CCCCN)C(=O)O)[C@@H](C)O)[C@@H](C)O)C(C)C (H-SFRN[dNva]VGTGMKKTSFQRAK-OH) | – | 2690 nM | –
8 | CSCC[C@H](NC(=O)CNC(=O)[C@@H](NC(=O)CNC(=O)[C@@H](NC(=O)[C@H](NC(=O)[C@H](CC(N)=O)NC(=O)[C@H](CCCNC(=N)N)NC(=O)[C@H](Cc1ccccc1)NC(=O)[C@@H](N)CO)C(C)(C)S)C(C)C)[C@@H](C)O)C(=O)N[C@@H](CCCCN)C(=O)N[C@@H](CCCCN)C(=O)N[C@H](C(=O)N[C@@H](CO)C(=O)N[C@@H](Cc1ccccc1)C(=O)N[C@@H](CCC(N)=O)C(=O)N[C@@H](CCCNC(=N)N)C(=O)N[C@@H](C)C(=O)N[C@@H](CCCCN)C(=O)O)[C@@H](C)O (H-SFRN[dPen]VGTGMKKTSFQRAK-OH) | inactive | – | –
9 | CSCC[C@H](NC(=O)CNC(=O)[C@@H](NC(=O)CNC(=O)[C@@H](NC(=O)[C@H](NC(=O)[C@H](CC(N)=O)NC(=O)[C@H](CCCN=C(N)N)NC(=O)[C@H](Cc1ccccc1)NC(=O)[C@@H](N)CO)c1ccccc1)C(C)C)[C@@H](C)O)C(=O)N[C@@H](CCCCN)C(=O)N[C@@H](CCCCN)C(=O)N[C@H](C(=O)N[C@@H](CO)C(=O)N[C@@H](Cc1ccccc1)C(=O)N[C@@H](CCC(N)=O)C(=O)N[C@@H](CCCN=C(N)N)C(=O)N[C@@H](C)C(=O)N[C@@H](CCCCN)C(=O)O)[C@@H](C)O (H-SFRN[dPhg]VGTGMKKTSFQRAK-OH) | – | 661 nM | –
10 | CSCC[C@H](NC(=O)CNC(=O)[C@@H](NC(=O)CNC(=O)[C@@H](NC(=O)[C@H](NC(=O)[C@H](CC(N)=O)NC(=O)[C@H](CCCNC(=N)N)NC(=O)[C@H](Cc1ccccc1)NC(=O)[C@@H](N)CO)[C@H](C)O)C(C)C)[C@@H](C)O)C(=O)N[C@@H](CCCCN)C(=O)N[C@@H](CCCCN)C(=O)N[C@H](C(=O)N[C@@H](CO)C(=O)N[C@@H](Cc1ccccc1)C(=O)N[C@@H](CCC(N)=O)C(=O)N[C@@H](CCCNC(=N)N)C(=O)N[C@@H](C)C(=O)N[C@@H](CCCCN)C(=O)O)[C@@H](C)O (H-SFRN[dT]VGTGMKKTSFQRAK-OH) | – | 794 nM | –
11 | CC[C@H](C)C(NC(=O)[C@H](CC(N)=O)NC(=O)[C@H](CCCNC(=N)N)NC(=O)[C@H](Cc1ccccc1)NC(=O)[C@@H](N)CO)C(=O)N[C@H](C(=O)NCC(=O)N[C@H](C(=O)NCC(=O)N[C@@H](CCSC)C(=O)N[C@@H](CCCCN)C(=O)N[C@@H](CCCCN)C(=O)N[C@H](C(=O)N[C@@H](CO)C(=O)N[C@@H](Cc1ccccc1)C(=O)N[C@@H](CCC(N)=O)C(=O)N[C@@H](CCCNC(=N)N)C(=O)N[C@@H](C)C(=O)N[C@@H](CCCCN)C(=O)O)[C@@H](C)O)[C@@H](C)O)C(C)C (single isomer, unassigned) | inactive | – | –
12 | H-SFRNGVGTGMKKTSFQRAKS-OH [NEUROPEPTIDE S] | – | 4.79 nM | –
